Data taken from ChEMBL document CHEMBL4316598, “Synthesis, antiproliferative and apoptosis induction potential activities of novel bis(indolyl)hydrazide-hydrazone derivatives” (Bioorg Med Chem, 2019).
pIC50: −log10 of the molar value. Converted amounts (≈) assume the structure as drawn. The source made the active and inactive calls. No cut-off for these calls is given here.

Columns and labels:
HEK293 = assay: Cytotoxicity against HEK293 cells assessed as reduction in cell viability after 4 hrs by MTT assay; assay type: cell-based, Homo sapiens; conditions: for IC50: hek293
Procedure, shortened: (§1)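 MTT: 10,000–20,000 cells/well attached for 16 h, then washed twice with serum-free RPMI. Treated with 1–200 µM for 4 h, 3 parallel runs per concentration. MTT added for 2 h; medium partly removed and isopropanol added. A590 read. Viability = (A treated − A doxorubicin)/(A medium − A doxorubicin)×100. Mean of three experiments, triplicate wells each.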

HeLa [1] = assay: Cytotoxicity against human HeLa cells assessed as reduction in cell viability after 4 hrs by MTT assay; assay type: functional, cell-based; conditions: for IC50: hela; for pIC50: Homo sapiens, HeLa, 4 h, read-out: IC50; procedure, shortened: as §1
A549 = assay: Cytotoxicity against human A549 cells assessed as reduction in cell viability after 4 hrs by MTT assay; assay type: functional, cell-based; conditions: for pIC50: Homo sapiens, A549, 4 h, read-out: IC50; procedure, shortened: as §1
MDA-MB-231 = assay: Cytotoxicity against human MDA-MB-231 cells assessed as reduction in cell viability after 4 hrs by MTT assay; assay type: functional, cell-based; conditions: MDA-MB-231, 4 h; procedure, shortened: as §1
MCF7 [2] = assay: Cytotoxicity against human MCF7 cells assessed as reduction in cell viability after 4 hrs by MTT assay; assay type: functional, cell-based; conditions: for IC50: mcf7; for pIC50: Homo sapiens, MCF7, 4 h, read-out: IC50; procedure, shortened: as §1
HeLa [3] = assay: Induction of caspase-dependent apoptosis in human HeLa cells assessed as activation of caspase-3 at 3 uM after 24 hrs by Western blot analysis; assay type: functional, cell-based
Procedure, shortened: (§2)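 Cleaved caspase-3 immunoblot. Cells were exposed at 1, 3 and 5 µM for 24 h at 37 °C, with paclitaxel 3 µM as positive control. Lysis was in ice-cold Triton X-100 buffer, and protein was measured by BCA. Lysates were separated by electrophoresis, transferred to nitrocellulose and blocked in milk. Primary antibody was applied overnight at 4 °C and secondary for 1 h at 28 °C. Detection was by enhanced chemiluminescence.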

MCF7 [4] = assay: Induction of caspase-dependent apoptosis in human MCF7 cells assessed as activation of caspase-3 at 3 uM after 24 hrs by Western blot analysis; assay type: functional, cell-based; procedure, shortened: as §2
[5] = Cytotoxicity against human SW680 cells assessed as reduction in cell viability after 4 hrs by MTT assay; assay type: functional, cell-based
FaDu = assay: Cytotoxicity against human FADU cells assessed as reduction in cell viability after 4 hrs by MTT assay; assay type: functional, cell-based
SCC-25 = assay: Cytotoxicity against human SCC25 cells assessed as reduction in cell viability after 4 hrs by MTT assay; assay type: functional, cell-based; conditions: SCC-25, 4 h
Detroit 562 = assay: Cytotoxicity against human Detroit 562 cells assessed as reduction in cell viability after 4 hrs by MTT assay; assay type: functional, cell-based; conditions: Detroit 562, 4 h
DU-145 = assay: Antiproliferative activity against human DU145 cells by MTS assay; assay type: functional, cell-based

Cn1cc(C(=O)N/N=C\c2c[nH]c3ccccc23)c2cc(Br)ccc21
IC50 (HEK293): Non-Toxic
IC50 (HeLa [1]): Not Active
IC50 (A549; a549): Not Active
pIC50 (MDA-MB-231): 4.85
IC50 (MCF7 [2]): Not Active

CC(=O)O[C@H]1C(=O)[C@@]2(C)[C@H]([C@H](OC(=O)c3ccccc3)[C@]3(O)C[C@H](OC(=O)[C@H](O)[C@@H](NC(=O)c4ccccc4)c4ccccc4)C(C)=C1C3(C)C)[C@]1(OC(C)=O)CO[C@@H]1C[C@@H]2O
Activity (HeLa [3]): Active
Activity (MCF7 [4]): Active

COc1ccc2[nH]cc(/C=N\NC(=O)c3cn(C)c4ccc(Br)cc34)c2c1
IC50 (HEK293): Non-Toxic
pIC50 (HeLa [1]): 4.85
pIC50 (A549): 4.89
pIC50 (MDA-MB-231): 4.64
IC50 (MCF7 [2]): Not Active

COc1cccc2c1C(=O)c1c(O)c3c(c(O)c1C2=O)C[C@@](O)(C(=O)CO)C[C@@H]3O[C@H]1C[C@H](N)[C@H](O)[C@H](C)O1 [DOXORUBICIN]
pIC50 (HEK293; Homo sapiens, HEK293, 4 h, read-out: IC50): < 3.70
pIC50 [5]: 5.92
pIC50 (FaDu): 6.17
pIC50 (HeLa [1]): 5.96 to 6.44
pIC50 (SCC-25): 5.65
pIC50 (A549): 5.68 to 6.05
pIC50 (MDA-MB-231): 5.51
pIC50 (MCF7 [2]): 6.01 to 6.64
pIC50 (Detroit 562): 5.90

Cn1cc(/C=N\NC(=O)c2cn(C)c3ccccc23)c2ccccc21
IC50 (HEK293): Non-Toxic
IC50 (HeLa [1]): Not Active
pIC50 (A549): 4.72
pIC50 (MDA-MB-231): 4.72
pIC50 (MCF7 [2]): 4.51

O=C(N/C=C/c1c[nH]c2ccccc12)C(=O)c1c[nH]c2ccccc12
IC50 (DU-145): 7.6 µg/mL (≈ 23.1 µM)
